Experimental data as given in ChEMBL document CHEMBL4325826, “Identification of a Selective, Non-Prostanoid EP2 Receptor Agonist for the Treatment of Glaucoma: Omidenepag and its Prodrug Omidenepag Isopropyl” (J Med Chem, 2018).
Values belong to the molecule of their own block, whether it stands above or below them. The source made the active and inactive calls. No cut-off for these calls is given here.

Tests used:
[1] = molecular target: T1, Prostaglandin E2 receptor EP2 subtype (Homo sapiens, UniProt P43116); assay: Agonist activity at recombinant human EP2 receptor expressed in HEK293 cells assessed as induction of cAMP accumulation after 30 mins; assay type: functional, cell-based
In short: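 HEK293 cells stably expressing h-EP2 grown in MEM with 10% FBS, seeded at 2 × 10^4 cells/well. Next day switched to serum-free MEM with 500 µM IBMX (final) for 30 min at 37 °C, then test compound in DMSO added for 30 min at 37 °C. Cells lysed, cAMP quantified by EIA or HTRF kit.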

[2] = molecular target: T2, Prostaglandin E2 receptor EP1 subtype (Homo sapiens, UniProt P34995); assay: Displacement of [3H]prostaglandin E2 from recombinant human full length EP1 receptor expressed in Chem-1 cell membranes after 60 mins by liquid scintillation counting
T2 sequence (P34995 whole entry): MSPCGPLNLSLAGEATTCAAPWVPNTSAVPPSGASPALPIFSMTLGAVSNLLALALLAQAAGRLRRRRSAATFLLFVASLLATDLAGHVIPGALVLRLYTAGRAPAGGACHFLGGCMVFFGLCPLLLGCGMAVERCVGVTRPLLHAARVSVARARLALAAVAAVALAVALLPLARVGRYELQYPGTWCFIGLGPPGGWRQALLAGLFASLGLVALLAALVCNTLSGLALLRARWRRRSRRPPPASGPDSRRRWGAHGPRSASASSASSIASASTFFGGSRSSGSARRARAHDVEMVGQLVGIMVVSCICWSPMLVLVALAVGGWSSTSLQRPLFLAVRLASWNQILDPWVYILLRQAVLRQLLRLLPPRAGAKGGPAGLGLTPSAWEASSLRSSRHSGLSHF

[3] = test system: Cynomolgus monkey; assay: Reduction of intraocular pressure in ocular normotensive cynomolgus monkey at 0.01% administered topically to the eyes once daily at around 5 pm from day 1 to day 14 and measured at 10 am at day 8 and 15 post dose; conditions: Macaca fascicularis
[4] = Apparent permeability of the compound at 100 uM after 5 hrs by PAMPA; assay type: ADME
[5] = test system: Cynomolgus monkey; assay: Reduction of intraocular pressure in ocular normotensive cynomolgus monkey administered topically to the eyes once daily at around 5 pm from day 1 to day 14 and measured at […] at day 8 and 15 post dose; assay type: functional, organism-based; conditions: Macaca fascicularis
[6] = molecular target: T1, Prostaglandin E2 receptor EP2 subtype; assay: Displacement of [3H]prostaglandin E2 from human EP2 receptor expressed in HEK293 cell membranes after 60 mins by liquid scintillation counting
[7] = molecular target: T3, Prostaglandin E2 receptor EP3 subtype (Homo sapiens, UniProt P43115); assay: Displacement of [3H]prostaglandin E2 from recombinant human full length EP3 receptor expressed in Chem-1 cell membranes after 60 mins by liquid scintillation counting
T3 sequence (P43115 whole entry): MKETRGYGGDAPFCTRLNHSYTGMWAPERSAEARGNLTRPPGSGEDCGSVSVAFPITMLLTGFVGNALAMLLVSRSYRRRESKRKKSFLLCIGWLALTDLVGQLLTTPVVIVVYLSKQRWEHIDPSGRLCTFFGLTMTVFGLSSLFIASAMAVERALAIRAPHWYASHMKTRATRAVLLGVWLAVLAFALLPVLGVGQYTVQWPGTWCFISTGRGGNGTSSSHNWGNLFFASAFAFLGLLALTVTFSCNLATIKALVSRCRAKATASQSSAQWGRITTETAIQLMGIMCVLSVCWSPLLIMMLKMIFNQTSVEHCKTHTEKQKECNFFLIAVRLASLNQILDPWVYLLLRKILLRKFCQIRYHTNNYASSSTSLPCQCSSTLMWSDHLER

[8] = molecular target: Prostaglandin E2 receptor EP4 subtype (Homo sapiens, UniProt P35408); assay: Displacement of [3H]prostaglandin E2 from recombinant human full length EP4 receptor expressed in Chem-1 cell membranes after 60 mins by liquid scintillation counting
[9] = molecular target: T4, Cytochrome P450 1A2 (Homo sapiens, UniProt P05177); assay: Induction of CYP1A2 in human Fa2N-4 cells up to 100 uM using phenacetin as substrate incubated for 24 hrs followed by compound replacement for every 24 hrs during 72 hrs incubation period followed by substrate addition for 4 hrs by LC-MS analysis; assay type: ADME, cell-based
T4 sequence (P05177 whole entry): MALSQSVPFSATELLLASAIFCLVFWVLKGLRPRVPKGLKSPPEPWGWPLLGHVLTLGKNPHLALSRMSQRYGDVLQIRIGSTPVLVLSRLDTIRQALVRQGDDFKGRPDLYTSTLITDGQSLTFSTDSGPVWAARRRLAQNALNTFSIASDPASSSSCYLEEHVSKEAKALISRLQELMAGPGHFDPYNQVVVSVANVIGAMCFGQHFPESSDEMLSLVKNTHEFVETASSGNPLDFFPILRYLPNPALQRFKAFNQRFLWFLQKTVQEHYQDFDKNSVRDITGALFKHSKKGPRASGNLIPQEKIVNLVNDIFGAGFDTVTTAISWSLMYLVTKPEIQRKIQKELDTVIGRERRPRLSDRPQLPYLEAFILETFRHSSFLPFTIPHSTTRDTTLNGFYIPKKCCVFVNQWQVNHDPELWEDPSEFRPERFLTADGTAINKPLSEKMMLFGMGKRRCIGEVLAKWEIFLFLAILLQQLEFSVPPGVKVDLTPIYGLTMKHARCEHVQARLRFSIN
In short: (§1)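 Human Fa2N-4 cells exposed to compound to assess CYP3A4 and CYP1A2 induction. Five concentrations, single experiment in triplicate.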

[10] = molecular target: T1, Prostaglandin E2 receptor EP2 subtype; assay: Potency index, ratio of CP-533,536 EC50 to compound EC50 for recombinant human EP2 receptor expressed in HEK293 cells by cAMP accumulation assay; assay type: functional, cell-based
[11] = molecular target: T5, Cytochrome P450 3A4 (Homo sapiens, UniProt P08684); assay: Inhibition of recombinant human CYP3A4 using 7-benzyloxyquinoline fluorescent substrate in presence of NADPH-generating system after 15 mins; assay type: ADME
In short: (§2)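 Each recombinant human CYP isoform (3A4, 2D6, 2C9, 2C19, 1A2) tested for inhibition by compound.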

[12] = molecular target: Cytochrome P450 2D6 (Homo sapiens, UniProt P10635); assay: Inhibition of recombinant human CYP2D6 using 3-(2-(N,N-diethyl-N-methylammonium)ethyl)-7-methoxy-4-methylcoumariniodide fluorescent substrate in presence of NADPH-generating system after 15 mins; assay type: ADME; in short: as §2
[13] = Apparent permeability from apical side at pH 6.5 to basolateral side at pH 7.4 in human Caco2 cells a 10 uM after 30 to 120 mins by HPLC-MS analysis; assay type: ADME, cell-based; conditions: Caco-2, pH 6.5
[14] = Drug metabolism in human liver microsomes assessed as metabolic rate at 10 uM after 30 mins by HPLC-MS analysis; assay type: ADME, Microsome; conditions: 0.5 h
[15] = molecular target: T5, Cytochrome P450 3A4; assay: Induction of CYP3A4 in human Fa2N-4 cells up to 100 uM using testosterone as substrate incubated for 24 hrs followed by compound replacement for every 24 hrs during 72 hrs incubation period followed by substrate addition for 4 hrs by LC-MS analysis; assay type: ADME, cell-based; in short: as §1
[16] = test system: Cynomolgus monkey; assay: Reduction of intraocular pressure in ocular normotensive cynomolgus monkey at 0.3 to 1% administered topically to the eyes once daily at around 5 pm from day 1 to day 14 and measured at 10 am at day 8 and 15 post dose; conditions: Macaca fascicularis
[17] = molecular target: T4, Cytochrome P450 1A2; assay: Inhibition of recombinant human CYP1A2 using 3-cyano-7-ethoxycoumarin fluorescent substrate in presence of NADPH-generating system after 15 mins; assay type: ADME; in short: as §2
[18] = molecular target: Cytochrome P450 2C9 (Homo sapiens, UniProt P11712); assay: Inhibition of recombinant human CYP2C9 using 7-methoxy-4-(trifluoromethyl)coumarin fluorescent substrate in presence of NADPH-generating system after 15 mins; assay type: ADME; in short: as §2
[19] = Apparent permeability from apical side at pH 7.4 to basolateral side at pH 7.4 in human Caco2 cells a 10 uM after 30 to 120 mins by HPLC-MS analysis; assay type: ADME, cell-based; conditions: Caco-2, pH 7.4
[20] = molecular target: Cytochrome P450 2C19 (Homo sapiens, UniProt P33261); assay: Inhibition of recombinant human CYP2C19 using 3-cyano-7-ethoxycoumarin fluorescent substrate in presence of NADPH-generating system after 15 mins; assay type: ADME; in short: as §2
Chain of Cytochrome P450 2C19 (P33261 whole entry): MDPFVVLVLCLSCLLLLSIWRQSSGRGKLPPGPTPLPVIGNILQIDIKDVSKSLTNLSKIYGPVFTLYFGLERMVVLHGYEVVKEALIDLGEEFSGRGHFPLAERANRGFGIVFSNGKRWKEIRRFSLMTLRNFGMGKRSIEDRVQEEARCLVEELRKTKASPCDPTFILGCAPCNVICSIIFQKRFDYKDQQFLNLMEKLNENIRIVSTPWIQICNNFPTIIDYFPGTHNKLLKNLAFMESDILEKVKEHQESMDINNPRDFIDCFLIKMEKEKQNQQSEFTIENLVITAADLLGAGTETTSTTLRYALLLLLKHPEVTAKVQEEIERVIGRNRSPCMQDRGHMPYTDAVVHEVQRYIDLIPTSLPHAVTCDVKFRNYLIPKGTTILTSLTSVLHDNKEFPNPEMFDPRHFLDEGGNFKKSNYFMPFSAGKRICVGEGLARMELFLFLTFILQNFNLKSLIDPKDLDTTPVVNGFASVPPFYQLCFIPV

T1 sequence (P43116 whole entry): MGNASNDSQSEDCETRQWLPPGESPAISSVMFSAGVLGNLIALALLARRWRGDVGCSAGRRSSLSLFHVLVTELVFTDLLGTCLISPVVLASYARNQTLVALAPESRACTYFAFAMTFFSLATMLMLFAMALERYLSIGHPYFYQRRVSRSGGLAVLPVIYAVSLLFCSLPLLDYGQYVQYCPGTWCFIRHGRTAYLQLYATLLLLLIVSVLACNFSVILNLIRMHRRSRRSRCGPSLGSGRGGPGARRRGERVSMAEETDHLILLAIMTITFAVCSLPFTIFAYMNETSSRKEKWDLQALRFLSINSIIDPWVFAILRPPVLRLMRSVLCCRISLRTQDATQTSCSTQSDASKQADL
T5 sequence (P08684 whole entry, canonical isoform): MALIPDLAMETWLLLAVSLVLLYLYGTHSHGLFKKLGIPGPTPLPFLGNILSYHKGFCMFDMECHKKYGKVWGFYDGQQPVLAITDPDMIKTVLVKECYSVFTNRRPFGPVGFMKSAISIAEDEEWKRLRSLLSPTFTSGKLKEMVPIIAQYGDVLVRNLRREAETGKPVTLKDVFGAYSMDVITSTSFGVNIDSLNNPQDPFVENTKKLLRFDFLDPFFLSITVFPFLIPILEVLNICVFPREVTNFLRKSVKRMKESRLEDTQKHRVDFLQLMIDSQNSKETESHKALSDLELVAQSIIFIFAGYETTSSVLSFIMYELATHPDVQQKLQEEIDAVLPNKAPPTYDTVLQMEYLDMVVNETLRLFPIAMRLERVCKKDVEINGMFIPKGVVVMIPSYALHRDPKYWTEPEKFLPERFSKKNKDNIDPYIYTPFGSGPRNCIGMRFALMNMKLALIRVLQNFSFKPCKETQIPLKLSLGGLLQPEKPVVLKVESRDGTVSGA
Chain of Prostaglandin E2 receptor EP4 subtype (P35408 whole entry): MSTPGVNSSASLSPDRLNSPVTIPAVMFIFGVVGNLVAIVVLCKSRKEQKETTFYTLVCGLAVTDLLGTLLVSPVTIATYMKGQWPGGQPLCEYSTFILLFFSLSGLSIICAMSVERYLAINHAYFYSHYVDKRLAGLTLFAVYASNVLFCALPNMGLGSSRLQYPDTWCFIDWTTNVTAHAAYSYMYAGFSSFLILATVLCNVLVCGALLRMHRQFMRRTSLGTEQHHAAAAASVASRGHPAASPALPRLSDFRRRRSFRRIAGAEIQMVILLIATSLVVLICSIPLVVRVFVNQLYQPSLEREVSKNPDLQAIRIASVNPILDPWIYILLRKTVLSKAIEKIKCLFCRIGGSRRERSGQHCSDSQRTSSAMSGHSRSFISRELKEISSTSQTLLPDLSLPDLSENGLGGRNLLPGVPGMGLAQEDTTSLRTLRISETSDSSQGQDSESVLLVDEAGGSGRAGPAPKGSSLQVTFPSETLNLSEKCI
Chain of Cytochrome P450 2C9 (P11712 whole entry): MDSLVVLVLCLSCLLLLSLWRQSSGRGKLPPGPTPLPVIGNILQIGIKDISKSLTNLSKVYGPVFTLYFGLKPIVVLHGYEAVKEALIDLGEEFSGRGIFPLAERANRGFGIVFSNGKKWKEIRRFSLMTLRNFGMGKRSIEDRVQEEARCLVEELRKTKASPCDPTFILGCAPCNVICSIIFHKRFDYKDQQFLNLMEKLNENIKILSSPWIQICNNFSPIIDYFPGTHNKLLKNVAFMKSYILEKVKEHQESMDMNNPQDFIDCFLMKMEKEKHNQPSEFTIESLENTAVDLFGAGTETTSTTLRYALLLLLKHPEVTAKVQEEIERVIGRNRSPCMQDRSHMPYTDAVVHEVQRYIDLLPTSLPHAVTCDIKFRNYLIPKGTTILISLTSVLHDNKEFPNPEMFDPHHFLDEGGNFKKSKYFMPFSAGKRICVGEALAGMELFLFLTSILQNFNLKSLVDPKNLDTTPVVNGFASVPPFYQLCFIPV
Chain of Cytochrome P450 2D6 (P10635 whole entry): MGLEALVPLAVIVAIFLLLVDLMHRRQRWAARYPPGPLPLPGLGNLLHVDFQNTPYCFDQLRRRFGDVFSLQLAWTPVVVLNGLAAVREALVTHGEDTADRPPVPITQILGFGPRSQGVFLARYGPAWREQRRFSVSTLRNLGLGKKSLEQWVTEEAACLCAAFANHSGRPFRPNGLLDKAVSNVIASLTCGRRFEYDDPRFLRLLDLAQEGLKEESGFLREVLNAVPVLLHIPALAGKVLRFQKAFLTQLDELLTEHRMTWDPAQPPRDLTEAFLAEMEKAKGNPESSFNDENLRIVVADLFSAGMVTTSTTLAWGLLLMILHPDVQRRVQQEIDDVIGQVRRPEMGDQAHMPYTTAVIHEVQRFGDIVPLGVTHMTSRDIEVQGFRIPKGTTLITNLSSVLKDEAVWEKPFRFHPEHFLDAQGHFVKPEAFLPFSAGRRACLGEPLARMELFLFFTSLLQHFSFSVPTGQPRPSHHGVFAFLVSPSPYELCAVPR

EC50 [1]: 18 nM
Structure (SMILES): CC(C)C1(c2ccc(CN(Cc3cccc(NCC(=O)O)n3)S(=O)(=O)c3cccnc3)cc2)CC1

EC50 [1]: 45 nM
Structure (SMILES): CC(C)(C)c1ccc(CN(Cc2cccc(NCC(=O)O)n2)S(=O)(=O)c2ccccc2F)cc1

EC50 [1]: 13 nM
Structure (SMILES): CCC1(c2ccc(CN(Cc3cccc(NCC(=O)O)n3)S(=O)(=O)c3cccnc3)cc2)CCC1

EC50 [1]: 91 nM
Structure (SMILES): CC(C)(C)c1ccc(CN(Cc2cccc(NCC(=O)O)n2)S(C)(=O)=O)cc1

IC50 [2]: < 30 nM
Structure (SMILES): CCCCC[C@H](O)/C=C/[C@H]1[C@H](O)CC(=O)[C@@H]1C/C=C\CCCC(=O)O [DINOPROSTONE]

EC50 [1]: 360 nM
Structure (SMILES): CC(C)(C)c1ccc(CN(Cc2csc(NCC(=O)O)n2)S(=O)(=O)c2cccnc2)cc1

Papp at 5 h, 100 µM [4]: 28 ×10⁻⁶ cm/s
IC50 [6]: 4180 nM
IC50 [7]: > 10000 nM
IC50 [8]: > 10000 nM
IC50 [2]: > 10000 nM
Structure (SMILES): CC(C)OC(=O)CNc1cccc(CN(Cc2ccc(-n3cccn3)cc2)S(=O)(=O)c2cccnc2)n1 [OMIDENEPAG ISOPROPYL]
Activity [3]: Active
Activity [5]: Dose-dependent effect

Ki [6]: 15 nM
Structure (SMILES): CC(C)(C)c1ccc(CN(Cc2cccc3oc(C(=O)O)cc23)S(=O)(=O)c2cccnc2)cc1

EC50 [1]: > 1000 nM
Structure (SMILES): CC(C)(C)c1ccc(CN(Cc2cccc(NCC(=O)O)n2)S(=O)(=O)c2ccccc2Cl)cc1

EC50 [1]: 283 nM
Structure (SMILES): CN(CC(=O)O)c1cccc(CN(Cc2ccc(C(C)(C)C)cc2)S(=O)(=O)c2cccnc2)n1

EC50 [1]: > 1000 nM
Structure (SMILES): CC(C)(C)c1ccc(CN(Cc2ccnc(NCC(=O)O)c2)S(=O)(=O)c2cccnc2)cc1

EC50 [1]: 1.6 nM
Structure (SMILES): O=C(O)CNc1cccc(CN(Cc2ccc(-c3ccccn3)cc2)S(=O)(=O)c2cccnc2)n1

EC50 [1]: 19 nM
Structure (SMILES): COc1ccc(S(=O)(=O)N(Cc2ccc(C(C)(C)C)cc2)Cc2cccc(NCC(=O)O)n2)cc1

EC50 [1]: 109 nM
Structure (SMILES): CC(C)(C)c1cccc(CN(Cc2cccc(NCC(=O)O)n2)S(=O)(=O)c2cccnc2)c1

EC50 [1]: 119 nM
Structure (SMILES): O=C(O)CNc1cccc(CN(Cc2ccc(C(F)(F)F)cc2)S(=O)(=O)c2cccnc2)n1

EC50 [1]: 43 nM
Structure (SMILES): O=C(O)CNc1cccc(CN(Cc2ccc(-n3cncn3)cc2)S(=O)(=O)c2cccnc2)n1

EC50 [1]: 118 nM
Structure (SMILES): O=C(O)CNc1cccc(CN(CCCCCc2ccccc2)S(=O)(=O)c2cccnc2)n1

Ki [6]: 433 nM
Structure (SMILES): CC(C)(C)c1ccc(CN(Cc2ccc3cc(C(=O)O)oc3c2)S(=O)(=O)c2cccnc2)cc1

EC50 [1]: > 1000 nM
Structure (SMILES): CC(C)(C)c1ccc(CN(Cc2cc(NCC(=O)O)ccn2)S(=O)(=O)c2cccnc2)cc1

EC50 [1]: 35 nM
Structure (SMILES): O=C(O)CNc1cccc(CN(Cc2ccc(-c3ccc(F)cc3)cc2)S(=O)(=O)c2cccnc2)n1

EC50 [1]: 75 nM
Structure (SMILES): O=C(O)CNc1cccc(CN(Cc2ccc(-c3ccc(Cl)cc3)cc2)S(=O)(=O)c2cccnc2)n1

Papp at 5 h, 100 µM [4]: 0.9 ×10⁻⁶ cm/s
Activity [9]: Not Active
IC50 [6]: 10 nM
Ratio EC50 [10]: > 10
IC50 [11]: > 20000 nM
IC50 [12]: > 20000 nM
Papp A→B at 10 µM [13]: 0.59 ×10⁻⁶ cm/s
Drug metabolism [14]: 57 pmol/min/mg
Activity [15]: Not Active
IC50 [7]: > 10000 nM
IC50 [17]: > 20000 nM
IC50 [8]: 5480 nM
IC50 [2]: > 10000 nM
IC50 [18]: > 20000 nM
Papp A→B at 10 µM [19]: 0.28 ×10⁻⁶ cm/s
EC50 [1]: 1.1 nM
IC50 [20]: > 20000 nM
Structure (SMILES): O=C(O)CNc1cccc(CN(Cc2ccc(-n3cccn3)cc2)S(=O)(=O)c2cccnc2)n1 [OMIDENEPAG]
Activity [16]: Active

EC50 [1]: > 1000 nM
Structure (SMILES): CC(C)(C)c1ccc(CN(Cc2ccc3ccn(CC(=O)O)c3c2)S(=O)(=O)c2cccnc2)cc1

EC50 [1]: 649 nM
Structure (SMILES): CC(C)(C)C1CCC(CN(Cc2cccc(NCC(=O)O)n2)S(=O)(=O)c2cccnc2)CC1 (stereo unspecified)

EC50 [1]: 29 nM
Structure (SMILES): O=C(O)CNc1cccc(CN(Cc2ccc(C3CCCCC3)cc2)S(=O)(=O)c2cccnc2)n1

EC50 [1]: 307 nM
Structure (SMILES): O=C(O)CNc1cccc(CN(Cc2ccc(-c3ccnnc3)cc2)S(=O)(=O)c2cccnc2)n1

EC50 [1]: 620 nM
Structure (SMILES): CC(C)(C)c1ccc(CN(Cc2cccc(NCC(=O)O)n2)S(=O)(=O)c2cccc(Cl)c2)cc1

EC50 [1]: 83 nM
Structure (SMILES): CC(C)(C)c1ccc(CN(Cc2cccc(NCCC(=O)O)n2)S(=O)(=O)c2cccnc2)cc1
